Results taken from ChEMBL document CHEMBL4732039, “Introduction of a cyano group at the 2-position of an (R,S)-3-hydroxy-2-(phosphonomethoxy)propyl (HPMP) derivative of thymine elicits selective anti-HBV activity” (RSC Med Chem, 2021).

Experiments:
[1] = tested on: Human betaherpesvirus 5; test: Antiviral activity against HCMV AD169 infected in human embryonic lung cells; assay type: functional, cell-based; details: Human betaherpesvirus 5, AD169, Lung
[2] = tested on: Hepatitis B virus; test: Antiviral activity against HBV infected in human HepG2.2.2.15 cells assessed as inhibition of viral replication preincubated for 3 days followed by media replenishment with fresh drug and further incubated for 3 days by qPCR analysis; assay type: functional, organism-based; details: for EC50: HepG2 2.2.15; for EC90: HepG2 2.2.15, 144 h, time 6 day
Outline: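 HepG2 2.2.15 human hepatoblastoma cells, carrying two copies of wild-type HBV (strain ayw) genome and constitutively producing virus. Extracellular HBV DNA copy number from released virions quantified by real-time TaqMan qPCR. […] Lamivudine (3TC) was the positive control.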

[3] = tested on: Human alphaherpesvirus 3; test: Antiviral activity against VZV infected in human HFF cells assessed as reduction in virus-induced cytopathic effect incubated for 14 days by cell-titer glo assay; assay type: functional, organism-based; details: Human alphaherpesvirus 3, HFF, 336 h; for EC90: time 14 day
[4] = tested on: Human immunodeficiency virus 2; test: Antiviral activity against HIV-2 ROD infected in human MT4 cells assessed as reduction in virus-induced cytopathic effect measured after 5 days by MTT assay; assay type: functional, organism-based
Outline: (§1)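 MT-4 cells infected with wild-type HIV-1 IIIB or HIV-2 ROD. Protection read out by MTT assay. Cytotoxicity was assessed in parallel in uninfected MT-4 cells.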

[5] = Selectivity index, ratio of CC50 of human HFF cells to EC50 of antiviral activity against VZV; assay type: toxicity; details: read-out: Ratio CC50/EC50
[6] = Cytotoxicity against human HFF cells assessed as reduction in cell viability incubated for 14 days by cell titer glo assay; assay type: cell-based; details: time 14 day
[7] = Selectivity index, ratio of CC50 for human HFF cells to EC50 for antiviral activity against HCMV AD169
[8] = tested on: Human betaherpesvirus 5; test: Antiviral activity against HCMV AD169 infected in human HFF cells assessed as reduction in virus-induced cytopathic effect incubated for 14 days by cell-titer glo assay; assay type: functional, cell-based; details: Human betaherpesvirus 5, AD169, HFF, 336 h; for EC90: time 14 day
[9] = tested on: Human immunodeficiency virus 1; test: Antiviral activity against HIV-1 3B infected in human MT4 cells assessed as reduction in virus-induced cytopathic effect measured after 5 days by MTT assay; assay type: functional, organism-based; outline: as §1
[10] = Cytotoxicity against human HepG2.2.2.15 cells assessed as reduction in cell viability incubated for 6 days by cell titer glo assay; assay type: cell-based; details: time 6 day
[11] = Selectivity index, ratio of CC50 of human HepG2.2.2.15 cells to EC50 of antiviral activity against HBV infected in human HepG2.2.2.15 cells; assay type: toxicity, cell-based; details: read-out: Ratio CC50/EC50

Compound	EC50 [1]	EC50 [2]	EC90 [2]	EC50 [3]	EC90 [3]	EC50 ([4]; mt4)	selectivity ratio [5]	CC50 at 336 h [6]	Ratio CC50/EC50 [7]	EC50 [8]	EC90 [8]	EC50 ([9]; mt4)	CC50 at 144 h [10]	selectivity ratio [11]	EC50 ([4]; Human immunodeficiency virus 2, ROD, MT4, 120 h, read-out: EC50)	EC50 ([9]; Human immunodeficiency virus 1, 3B, MT4, 120 h, read-out: EC50)
Nc1ncnc2c1ncn2C[C@@H](CO)OCP(=O)(O)O	1 µM															
CCN(CC)CC.N#CC(CO)(Cn1ccc(N)nc1=O)OCP(=O)(O)O (stereo not drawn)		> 100 µM	> 100 µM	> 150 µM	> 150 µM	Not Active	1	> 150 µM	1	> 150 µM	> 150 µM	Not Active	> 100 µM	1		
CCN(CC)CC.N#CC(CO)(Cn1cnc2c(N)ncnc21)OCP(=O)(O)O (stereo not drawn)		3.6 µM	9.9 µM	106 µM	> 150 µM	Not Active	1	> 150 µM	>137	1.1 µM	> 150 µM	Not Active	> 100 µM			
CCN(CC)CC.N#CC(CO)(Cn1cnc2c(=O)[nH]c(N)nc21)OCP(=O)(O)O (stereo not drawn)		> 100 µM	> 100 µM	2.08 µM	> 30 µM		47	102 µM	50	2 µM	> 30 µM		> 100 µM	1	33.7 µM	51 µM
CCN(CC)CC.Cc1cn(CC(C#N)(CO)OCP(=O)(O)O)c(=O)[nH]c1=O (stereo not drawn)		0.33 µM	0.79 µM	> 150 µM	> 150 µM	Not Active	1	> 150 µM	1	> 150 µM	> 150 µM	Not Active	> 100 µM	> 302000		
CCN(CC)CC.N#CC(CO)(Cn1ccc(=O)[nH]c1=O)OCP(=O)(O)O (stereo not drawn)		> 100 µM	> 100 µM	> 150 µM	> 150 µM	Not Active	1	> 150 µM	1	> 150 µM	> 150 µM	Not Active	> 100 µM	1		
Nc1nc2c(ncn2COC(CO)CO)c(=O)[nH]1 [GANCICLOVIR]								> 150 µM		0.9 µM	74.2 µM					
